According to ChEMBL document CHEMBL1136716, “Tripeptide probes for tripeptidyl protease I production via gene transfer” (J Med Chem, 2003):

Legend:
Format in all cases: functional, organism-based
Mus musculus [1] = species on record: Mus musculus; assay: Tested for Color of the Final Reaction Product ofTPP-I Histochemical Staining with compound in the presence of p-anisaldehyde in mouse kidney cell preparations; yellow-greenautofluorescent color was observed
In short: (§1)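 Mice were given an anesthetic overdose, then perfused transcardially with 0.9% saline followed by 2% paraformaldehyde in 0.2 M phosphate buffer. Tissues were postfixed 2 h, cryoprotected in 25% sucrose and frozen. Cryostat sections (10 µm) were embedded in 0.5% celloidin and incubated at 37 °C for 4 h in 0.1 M acetate pH 4.5 with 1 mM substrate plus 1 mg/mL of the listed aldehyde. Staining was scored by microscopy on ≥5 sections/animal from ≥3 animals.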

Mus musculus [2] = species on record: Mus musculus; assay: Tested for Intensity of the Final Reaction Product ofTPP-I Histochemical Staining with compound in the presence of p-anisaldehyde in mouse kidney cell preparations;; in short: as §1
Mus musculus [3] = species on record: Mus musculus; assay: Tested for Intensity of the Final Reaction Product ofTPP-I Histochemical Staining with compound in the presence of p-nitrobenzaldehyde in mouse kidney cell preparations; in short: as §1
Mus musculus [4] = species on record: Mus musculus; assay: Tested for Color of the Final Reaction Product ofTPP-I Histochemical Staining with compound in the presence of p-nitrobenzaldehyde in mouse kidney cell preparations; yellow-greenautofluorescent color was observed; in short: as §1
Mus musculus [5] = species on record: Mus musculus; assay: Tested for Intensity of the Final Reaction Product ofTPP-I Histochemical Staining with compound in the presence of benzaldehyde in mouse kidney cell preparations; in short: as §1
Mus musculus [6] = species on record: Mus musculus; assay: Tested for Color of the Final Reaction Product ofTPP-I Histochemical Staining with compound in the presence of benzaldehyde in mouse kidney cell preparations; yellow-greenautofluorescent color was observed; in short: as §1
Mus musculus [7] = species on record: Mus musculus; assay: Tested for Color of the Final Reaction Product ofTPP-I Histochemical Staining with compound in the presence of benzaldehyde in mouse kidney cell preparations; yellow-green color was observed; in short: as §1
Mus musculus [8] = species on record: Mus musculus; assay: Tested for Color of the Final Reaction Product ofTPP-I Histochemical Staining with compound in the presence of p-nitrobenzaldehyde in mouse kidney cell preparations; yellow-greencolor was observed; in short: as §1
Mus musculus [9] = species on record: Mus musculus; assay: Tested for Color of the Final Reaction Product ofTPP-I Histochemical Staining with compound in the presence of p-anisaldehyde in mouse kidney cell preparations; yellow-green color was observed; in short: as §1
Mus musculus [10] = species on record: Mus musculus; assay: Tested for Intensity of the Final Reaction Product ofTPP-I Histochemical Staining with compound in the presence of p-nitrobenzaldehyde in mouse kidney cell preparations;; in short: as §1
Mus musculus [11] = species on record: Mus musculus; assay: Tested for Intensity of the Final Reaction Product ofTPP-I Histochemical Staining with compound in the presence of benzaldehyde in mouse kidney cell preparations;; in short: as §1
Mus musculus [12] = species on record: Mus musculus; assay: Tested for Color of the Final Reaction Product ofTPP-I Histochemical Staining with compound in the presence of benzaldehyde in mouse kidney cell preparations; brown color was observed; in short: as §1
Mus musculus [13] = species on record: Mus musculus; assay: Tested for Color of the Final Reaction Product ofTPP-I Histochemical Staining with compound in the presence of p-nitrobenzaldehyde in mouse kidney cell preparations; brown color was observed; in short: as §1

Structure (SMILES)	Activity (Mus musculus [1])	Activity (Mus musculus [2])	Activity (Mus musculus [3])	Activity (Mus musculus [4])	Activity (Mus musculus [5])	Activity (Mus musculus [6])	Activity (Mus musculus [7])	Activity (Mus musculus [8])	Activity (Mus musculus [9])	Activity (Mus musculus [10])	Activity (Mus musculus [11])	Activity (Mus musculus [12])	Activity (Mus musculus [13])
C[C@H](NC(=O)[C@@H]1CCCN1C(=O)CN)C(=O)n1nc2cccc3c2c1-c1cccc(Cl)c1C3=O	yellow-greenautofluorescent color was observed	yellow-greenautofluorescent color was observed	yellow-greenautofluorescent color was observed	yellow-greenautofluorescent color was observed	yellow-greenautofluorescent color was observed	yellow-greenautofluorescent color was observed							
CC(NC(=O)[C@H](C)N)C(=O)N[C@@H](Cc1ccccc1)C(=O)NNc1ccc2c(c1)C(=O)c1ccccc1C2=O (stereo partly specified)		yellow-green color was observed					yellow-green color was observed	yellow-green color was observed	yellow-green color was observed	yellow-green color was observed	yellow-green color was observed		
NCC(=O)N1CCC[C@H]1C(=O)N[C@@H](CO)C(=O)NNc1cccc2c1C(=O)c1ccccc1C2=O			brown color was observed		brown color was observed							brown color was observed	brown color was observed
